Laboratory results: PMC5148661 (ACS infectious diseases, 2016)

Tests used:
[1] = molecular target: P. berghei DHODH (PbDHODH) (Plasmodium berghei, UniProt A0A509AEH5); experiment: DHODH inhibition, DCIP-based assay; assay type: biochemical
[2] = metabolic stability in liver microsomes; assay type: in vitro ADME; settings: dog
[3] = metabolic stability in liver microsomes; assay type: in vitro ADME; settings: rat
[4] = incubation in cryopreserved hepatocytes; assay type: in vitro ADME, human; settings: 10 μM over 120 minutes
Procedure, shortened: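 Human cryopreserved hepatocytes at 1 × 10^6 cells/mL were incubated with test compound at 10 μM. Metabolites were assigned by accurate mass measurement.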

[5] = test system: D10w/yDHODH P. falciparum cell line; experiment: growth inhibition of transgenic P. falciparum expressing yeast DHODH; assay type: cell-based
Procedure, shortened: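 D10 parasites transfected with yeast DHODH were grown in human erythrocytes in RPMI 1640 with 0.5% Albumax II. EC50 came from a 72 h dose–response growth assay read by SYBR Green DNA fluorescence.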

[6] = test system: P. falciparum Dd2 isolates selected for resistance to DSM265; experiment: activity on DSM265-selected resistant lines; assay type: cell-based; settings: G181C PfDHODH mutant line and 3-fold DHODH gene amplification line
[7] = P. falciparum SCID mouse efficacy model; assay type: in vivo; settings: NOD-scid IL-2Rγnull (NSG), mouse, blood, oral
[8] = test system: P. falciparum Pf3D7^0087/N9; experiment: P. falciparum SCID mouse efficacy model; assay type: in vivo
[9] = molecular target: CYP2C9 (Homo sapiens, UniProt P11712); experiment: reversible cytochrome P450 inhibition; assay type: in vitro ADME
Procedure, shortened: (§1)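 Reversible inhibition of human CYP isoforms tested with isoform-specific probe substrates. Time-dependent (mechanism-based) inhibition was also assessed.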

[10] = test system: CYP isoforms (all isoforms tested); experiment: cytochrome P450 inhibition, other isoforms and time-dependent inhibition; assay type: in vitro ADME
Procedure, shortened: as §1

[11] = test system: CYP isoforms; experiment: as above; assay type: in vitro ADME; settings: 20 μM
Procedure, shortened: as §1

[12] = human pharmacokinetic and dose predictions
Procedure, shortened: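 Human PK was predicted by PBPK modelling from human liver microsome clearance. Allometric scaling of unbound clearance after IV dosing in mouse, rat and dog served as a comparison. Half-life was derived from predicted clearance and Vss. A plasma profile was simulated for a single 200 mg oral dose in the fasted state.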

Sequence of P. berghei DHODH (PbDHODH) (A0A509AEH5 132-517): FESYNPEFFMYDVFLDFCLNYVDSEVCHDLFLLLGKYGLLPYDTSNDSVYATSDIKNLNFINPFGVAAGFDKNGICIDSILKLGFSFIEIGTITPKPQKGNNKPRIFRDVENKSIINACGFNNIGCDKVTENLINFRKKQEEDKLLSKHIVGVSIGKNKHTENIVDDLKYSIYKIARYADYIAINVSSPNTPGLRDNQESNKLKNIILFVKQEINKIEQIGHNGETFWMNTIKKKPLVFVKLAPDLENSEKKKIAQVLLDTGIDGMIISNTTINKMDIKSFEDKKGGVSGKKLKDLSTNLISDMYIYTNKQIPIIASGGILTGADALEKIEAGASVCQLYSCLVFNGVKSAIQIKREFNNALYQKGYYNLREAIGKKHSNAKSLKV
Sequence of CYP2C9 (P11712 whole entry, canonical isoform): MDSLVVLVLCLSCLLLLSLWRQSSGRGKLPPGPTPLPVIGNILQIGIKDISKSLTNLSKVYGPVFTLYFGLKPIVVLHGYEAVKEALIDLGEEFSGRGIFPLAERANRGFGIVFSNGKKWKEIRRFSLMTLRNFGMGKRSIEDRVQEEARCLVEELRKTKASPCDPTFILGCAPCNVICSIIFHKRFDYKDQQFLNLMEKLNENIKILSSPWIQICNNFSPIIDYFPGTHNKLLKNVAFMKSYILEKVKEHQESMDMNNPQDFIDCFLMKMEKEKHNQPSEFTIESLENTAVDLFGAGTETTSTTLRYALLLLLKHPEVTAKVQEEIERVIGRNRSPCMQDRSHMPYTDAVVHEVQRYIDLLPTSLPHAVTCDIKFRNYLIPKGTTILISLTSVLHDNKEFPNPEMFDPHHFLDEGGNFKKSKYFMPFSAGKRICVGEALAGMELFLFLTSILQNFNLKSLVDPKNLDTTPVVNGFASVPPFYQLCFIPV

## Cc1cc(Nc2ccc(C(F)(F)F)nc2)n2nc(C(C)(F)F)nc2n1 [DSM421, 2-(1,1-Difluoroethyl)-5-methyl-N-(6-(trifluoromethyl)pyridin-3-yl)-[1,2,4]triazolo[1,5-a]pyrimidin-7-amine]
[1]
  IC50: 5 µM
  fold less active against PbDHODH than PfDHODH: 100 fold
[2]
  microsomal CLint at 1 μM: < 7 µL/min/mg
[3]
  microsomal CLint at 1 μM: < 7 µL/min/mg
[4]
  degradation in human hepatocyte incubations: minimal degradation
[5]
  inhibition of D10w/yDHODH line: did not inhibit this line
[5]; read-out: EC50 on D10 cells transfected with yeast DHODH
  EC50: > 10 µM
[6]
  cross resistance on DSM265-resistant Dd2 lines: shares cross resistance with DSM265
[7]; 2.6 mg/kg/day
  AUC(0-t): 12900 ng·h/mL
[7]; 5 mg/kg/day
  AUC(0-t): 30800 ng·h/mL
[8]; SCID mice, oral QD 4 days
  tolerability: well tolerated and no adverse reactions were noted
[8]; blood
  Cav at ED90: 0.53 µg/mL
  Cmin at 5 mg/kg/day: 330 ng/mL
  Cmin at ED90: 0.1 µg/mL
[8]; oral QD for 4 days
  ED90 24 h after the last dose: 2.6 mg/kg/day
  dose giving maximum parasite killing: ≥ 5 mg/kg/day
[9]
  inhibition at 20 µM: 22%
[10]
  IC50: > 20 µM
[11]
  inhibition of the other CYP isoforms: no measurable inhibition
[12]; allometric scaling of mice, rats and dogs IV unbound clearance
  predicted unbound human clearance: 2.2 mL/min/kg
[12]; human
  estimated human half-life: ~ 78 h
[12]; human, plasma, estimated human half-life
  half-life: 78 h
